ChEMBL document CHEMBL1127694, “N-(acyloxyalkyl)pyridinium salts as soluble prodrugs of a potent platelet activating factor antagonist” (J Med Chem, 1994)

Assays:
[1] = Half-life values were derived from the decay rate constant (k) by fitting the concentration and time values to the exponential decay function at pH 7; type: ADME
In short: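 Compounds at 20 μM in 25 mM K2PO4 buffer, pH 7, room temperature; aliquots taken over time and quantified by C18 reverse-phase HPLC (UV 250 nm, external calibration). t1/2 = ln(2)/k, with k from fitting concentration vs time to C = C0e^(-kt).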

[2] = The rate of hydrolytic cleavage in plasma was assessed by incubating compounds (30 uM) at 37 degrees Celsius with human plasma adjusted to pH 7; type: ADME
In short: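 Human plasma brought to pH 7 with K2PO4 (50 mM final), compounds at 30 μM, 37 °C. Timed aliquots quenched with 2 volumes acidified acetonitrile and centrifuged. Supernatant quantified by reverse-phase HPLC at 250 nm. t1/2 from single-exponential decay fit, t1/2 = ln(2)/k.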

Rattus norvegicus [3] = experiment: In vivo potency for inhibition of LPS-induced hypotension in rat by intra arterial (i.a.) administration; type: functional
In short: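 Rats recovered ≥1 h after surgery; baseline arterial pressure normalized to 100 mmHg. Compound given intraarterially in DMSO/PEG 400/45% hydroxypropyl-β-cyclodextrin/0.9% saline (2.5:20:30:47.5) 15 min before an i.a. bolus of E. coli LPS 0111:B4, 25 mg/kg in PBS pH 7.4. Pressure read every 1 min. Percent inhibition from area under the pressure–time curve versus vehicle.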

Rattus norvegicus [4] = experiment: In vivo potency for complete inhibition of LPS-induced intestinal damage in rat by intravenous administration; type: functional
In short: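 Sprague–Dawley rats, 200–225 g. Compound or vehicle (25 mM sodium acetate, pH 4) given i.v. via tail vein, then LPS 25 mg/kg 30 min later. Rats killed 30 min after LPS; luminal rinse of a 15 cm intestinal segment from the duodenum assayed for hemoglobin by hemoglobinometer against standards.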

Oryctolagus cuniculus = species: Oryctolagus cuniculus; experiment: Inhibitory activity was determined in PAF-induced serotonin release from rabbit platelets; type: functional
Rattus norvegicus [5] = experiment: In vivo potency for inhibition of PAF-induced cutaneous vascular permeability in rat by intravenous administration; type: functional

Row | Structure (SMILES) | half-life [1] | half-life at 30 µM [2] | ED50 (Rattus norvegicus [3]) | Dose (Rattus norvegicus [4]) | Kb (Oryctolagus cuniculus) | ED50 (Rattus norvegicus [5])
1 | COC(=O)[C@@H]1CCCN1C(=O)OC[n+]1cccc([C@H]2SCc3c(C(=O)c4cn(C(=O)N(C)C)c5cc(-c6ccc(F)cc6)ccc45)ccn32)c1.[Cl-] | 7650 min | 160 min | – | – | – | –
2 | CN(C)C(=O)n1cc(C(=O)c2ccn3c2CS[C@@H]3c2cccnc2)c2ccc(-c3ccc(F)cc3)cc21 | – | – | 0.01 mg/kg | 0.1 mg/kg | 1.1 nM | 6 µg/kg
3 | Cc1oc(=O)oc1C[n+]1cccc([C@H]2SCc3c(C(=O)c4cn(C(=O)N(C)C)c5cc(-c6ccc(F)cc6)ccc45)ccn32)c1.[Cl-] | 246 min | 2.8 min | – | – | – | –
4 | CN(C)C(=O)n1cc(C(=O)c2ccn3c2CS[C@@H]3c2ccc[n+](COC(=O)c3ccccc3)c2)c2ccc(-c3ccc(F)cc3)cc21.[Cl-] | 510 min | 1 min | – | – | – | –
5 | CC(OC(=O)C(C)(C)C)[n+]1cccc([C@H]2SCc3c(C(=O)c4cn(C(=O)N(C)C)c5cc(-c6ccc(F)cc6)ccc45)ccn32)c1.[Cl-] (stereo not given in full) | 1060 min | 31.1 min | – | – | – | –

Now from value to compound, other results behind:

Row | half-life [1] | half-life at 30 µM [2] | Structure (SMILES) | ED50 (Rattus norvegicus [3]) | Dose (Rattus norvegicus [4]) | Kb (Oryctolagus cuniculus) | ED50 (Rattus norvegicus [5])
6 | > 10000 min | > 600 min | CN(C)C(=O)OC[n+]1cccc([C@H]2SCc3c(C(=O)c4cn(C(=O)N(C)C)c5cc(-c6ccc(F)cc6)ccc45)ccn32)c1.[Cl-] | – | – | – | –
7 | 2720 min | 20.8 min | CN(C)C(=O)n1cc(C(=O)c2ccn3c2CS[C@@H]3c2ccc[n+](COC(=O)C(C)(C)C)c2)c2ccc(-c3ccc(F)cc3)cc21.[Cl-] | – | – | – | –
8 | 540 min | 2.6 min | CC(=O)OC[n+]1cccc([C@H]2SCc3c(C(=O)c4cn(C(=O)N(C)C)c5cc(-c6ccc(F)cc6)ccc45)ccn32)c1.[Cl-] | – | – | – | –
9 | 96 min | 1 min | COC(=O)OC[n+]1cccc([C@H]2SCc3c(C(=O)c4cn(C(=O)N(C)C)c5cc(-c6ccc(F)cc6)ccc45)ccn32)c1.[Cl-] | – | – | – | –
